ChEMBL document CHEMBL1125027, “Synthesis and cytotoxicity studies of 8-amino-6-methyl-2-beta-D-ribofuranosyl-1,2,3,5,6,7-hexaazaacenaphthyle ne (7-aza-TCN) and the corresponding 2'-deoxy- and arabinonucleoside analogues” (1990)

Legend:
HEp-2 [1] = assay: Growth rate of H.Ep.2 tumor cells at a concentration of 50 uM; format: functional, Homo sapiens
Summary of the method: (§1)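 Human epidermoid carcinoma H.Ep.2 monolayers kept in exponential growth in Eagle's basal medium (Hanks' salts) with 0.5 g/L NaHCO3 and 15% heat-inactivated calf serum. 2 × 10^4 cells seeded per flask; after 1 day, compound-containing medium added. Trypsin/EDTA harvest and counts of two flasks per group on days 1, 2 and 4. Growth rate = control doubling time (about 19 h) / treated doubling time, as % of control.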

L1210 [2] = assay: Growth rate of L1210 tumor cells at a concentration of 50 uM; format: functional, Mus musculus
Summary of the method: (§2)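 Murine leukemia L1210 grown in static suspension in Fischer's medium with test compound for 3 days, counted daily. Growth rate = slope of log cell number vs time relative to control, computed as control doubling time (about 12 h) / treated doubling time, expressed as %. Values are single experiments unless footnoted as the average of three.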

L1210 [3] = assay: Growth rate of L1210 tumor cells at a concentration of 100 uM; format: functional, Mus musculus; summary of the method: as §2
HEp-2 [4] = assay: Growth rate of H.Ep.2 tumor cells at a concentration of 10 uM; format: functional, Homo sapiens; summary of the method: as §1
L1210 [5] = assay: Growth rate of L1210 tumor cells at a concentration of 10 uM; format: functional, Mus musculus; summary of the method: as §2
HEp-2 [6] = assay: Growth rate of H.Ep.2 tumor cells at a concentration of 100 uM; format: functional, Homo sapiens; summary of the method: as §1

Structure (SMILES) | Growth rate (L1210 [3]) [%] | Growth rate (HEp-2 [6]) [%] | also measured
CN1N=C(N)c2nn(C3O[C@H](CO)[C@@H](O)[C@@H]3O)c3ncnc1c23 (stereo not given in full) | – | – | Growth rate (HEp-2 [1]): 62%; Growth rate (L1210 [2]): 75%
CSc1nc2c3c(nn(C4O[C@H](CO)[C@@H](O)[C@H]4O)c3n1)C(N)=NN2C (stereo not given in full) | 81 | – | –
CN1N=C(N)c2nn(C3O[C@H](CO)[C@@H](O)[C@H]3O)c3nc(NN)nc1c23 (stereo not given in full) | – | – | Growth rate (HEp-2 [4]): 88%; Growth rate (L1210 [5]): 86%
CN1N=C(N)c2nn(C3O[C@H](CO)[C@@H](O)[C@H]3O)c3nc(S(C)(=O)=O)nc1c23 (stereo not given in full) | 86 | – | –
CN1N=C(N)c2nn(C3O[C@H](CO)[C@@H](O)[C@H]3O)c3ncnc1c23 (stereo not given in full) | 63 | 67 | –
CN1N=C(N)c2nn([C@H]3C[C@H](O)[C@@H](CO)O3)c3ncnc1c23 | 83 | 100 | –
